Results on one compound are retold here after PMC9890135 (Molecular Cancer Therapeutics, 2022).

Molecules are shown by their SMILES.

One test concerns the target T1, AXL (Homo sapiens, UniProt P30530).
T1 sequence (P30530 26-894): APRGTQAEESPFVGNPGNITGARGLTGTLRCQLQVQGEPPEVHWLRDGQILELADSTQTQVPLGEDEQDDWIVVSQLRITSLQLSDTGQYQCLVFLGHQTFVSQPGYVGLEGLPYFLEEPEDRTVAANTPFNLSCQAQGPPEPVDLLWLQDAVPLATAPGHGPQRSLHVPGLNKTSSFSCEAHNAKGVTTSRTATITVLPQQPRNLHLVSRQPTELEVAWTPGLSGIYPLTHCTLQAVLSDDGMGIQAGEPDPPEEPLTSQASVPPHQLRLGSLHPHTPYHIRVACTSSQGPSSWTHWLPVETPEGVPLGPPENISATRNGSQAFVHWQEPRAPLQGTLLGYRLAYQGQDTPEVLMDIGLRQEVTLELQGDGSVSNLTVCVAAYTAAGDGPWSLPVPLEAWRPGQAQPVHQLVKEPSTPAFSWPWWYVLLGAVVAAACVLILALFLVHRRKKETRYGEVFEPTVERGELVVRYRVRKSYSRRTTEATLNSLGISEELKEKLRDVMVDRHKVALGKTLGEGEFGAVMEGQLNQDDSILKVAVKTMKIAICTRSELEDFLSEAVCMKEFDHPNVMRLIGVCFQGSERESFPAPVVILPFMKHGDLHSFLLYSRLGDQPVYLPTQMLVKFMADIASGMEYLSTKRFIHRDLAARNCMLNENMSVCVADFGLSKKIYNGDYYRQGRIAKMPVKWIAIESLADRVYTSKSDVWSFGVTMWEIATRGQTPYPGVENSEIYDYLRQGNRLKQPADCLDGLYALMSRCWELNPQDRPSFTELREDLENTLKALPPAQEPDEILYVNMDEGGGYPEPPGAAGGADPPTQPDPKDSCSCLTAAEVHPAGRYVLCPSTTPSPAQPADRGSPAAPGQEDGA
Kind of test: AXL phosphorylation in Hs 746T tumors in vivo. Also noted: species or system mice. A digest of the protocol:
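Hs 746T xenograft mice received single oral doses (30 or 100 mg/kg) or vehicle, n = 6/group. […] Tumour pAXL/AXL ratio reported as mean ± SEM, Mann–Whitney U test. Duration study: 100 mg/kg group sampled every 12 h up to 48 h.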

The next test deals with VEGFR2 (Homo sapiens, UniProt P35968). The test can be described thus: Inhibition of receptor phosphorylation, ELISA, HUVEC/VEGF165. The class given is cell-based. The conditions noted are these: Cellular IC50 ± SD, VEGFR2 autophosphorylation, serum-free.
The next test relates to Hs 746T tumors. Kind of test: Hs 746T xenograft tumor growth. The class given is in vivo, mice. Particulars: 12 days, oral. A digest of the protocol:
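Human tumour cells inoculated into the rear flank. Mice randomised at mean volumes of ~200 mm3 (Hs 746T), ~120 mm3 (MDA-MB-231), ~100 mm3 (NCI-H441) or ~90 mm3 (SNU-5). Oral gavage once daily with test compound or vehicle. Tumour volume and body weight measured at least twice weekly. […], using mean volumes at extraction and dosing start.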

The next test addresses T2, TYRO3 (Homo sapiens, UniProt Q06418).
T2 sequence (Q06418 41-890): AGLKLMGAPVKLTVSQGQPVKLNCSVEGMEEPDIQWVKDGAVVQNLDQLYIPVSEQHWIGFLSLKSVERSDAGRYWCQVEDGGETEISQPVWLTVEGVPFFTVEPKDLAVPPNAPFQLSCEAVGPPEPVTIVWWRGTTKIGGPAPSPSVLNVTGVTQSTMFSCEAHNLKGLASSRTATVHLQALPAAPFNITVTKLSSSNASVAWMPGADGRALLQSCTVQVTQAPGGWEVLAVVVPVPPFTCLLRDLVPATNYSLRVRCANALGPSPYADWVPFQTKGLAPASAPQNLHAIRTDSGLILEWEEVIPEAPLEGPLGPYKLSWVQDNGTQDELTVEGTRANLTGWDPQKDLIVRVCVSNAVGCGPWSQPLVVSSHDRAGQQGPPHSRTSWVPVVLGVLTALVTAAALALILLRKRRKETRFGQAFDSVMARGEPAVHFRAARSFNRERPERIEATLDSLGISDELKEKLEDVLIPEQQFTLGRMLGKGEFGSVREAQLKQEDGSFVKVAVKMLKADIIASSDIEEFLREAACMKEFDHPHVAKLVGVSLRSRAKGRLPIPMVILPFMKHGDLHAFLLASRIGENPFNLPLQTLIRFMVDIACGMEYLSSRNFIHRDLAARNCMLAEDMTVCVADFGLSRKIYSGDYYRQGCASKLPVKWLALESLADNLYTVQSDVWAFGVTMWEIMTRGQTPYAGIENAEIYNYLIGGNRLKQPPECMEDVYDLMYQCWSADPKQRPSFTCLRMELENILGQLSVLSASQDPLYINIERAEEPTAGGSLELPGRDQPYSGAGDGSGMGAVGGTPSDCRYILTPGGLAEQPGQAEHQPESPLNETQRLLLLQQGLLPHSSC
The test can be described thus: Inhibition of receptor phosphorylation, ELISA, TYRO3-transfected 293A cells. The class given is cell-based. Put shortly:
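293A cells transfected with TYRO3 were serum-starved 3–24 h, then incubated 1 h in serum-free medium with serially diluted test compound. Receptor phosphorylation quantified by ELISA to derive IC50.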

For a further test, the system named is SNU-5 cells. Kind of test: Cellular proliferation, BrdU incorporation ELISA. The class given is cell-based. Particulars: Homo sapiens, SNU-5, 48 h, read-out: Proliferation IC50. Put shortly: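 SNU-5 seeded at 7,500 cells/well in triplicate in IMDM + 10% FBS + 1% penicillin-streptomycin, overnight at 37°C, 5% CO2. Serial dilutions added for 48 h. BrdU labelling 2 h at 37°C. Plates spun 300 × g, 10 min before medium removal. FixDenat 30 min at RT, anti-BrdU-POD 90 min at RT, washes, chemiluminescent read.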

VEGFR2, sequence (P35968 20-1356): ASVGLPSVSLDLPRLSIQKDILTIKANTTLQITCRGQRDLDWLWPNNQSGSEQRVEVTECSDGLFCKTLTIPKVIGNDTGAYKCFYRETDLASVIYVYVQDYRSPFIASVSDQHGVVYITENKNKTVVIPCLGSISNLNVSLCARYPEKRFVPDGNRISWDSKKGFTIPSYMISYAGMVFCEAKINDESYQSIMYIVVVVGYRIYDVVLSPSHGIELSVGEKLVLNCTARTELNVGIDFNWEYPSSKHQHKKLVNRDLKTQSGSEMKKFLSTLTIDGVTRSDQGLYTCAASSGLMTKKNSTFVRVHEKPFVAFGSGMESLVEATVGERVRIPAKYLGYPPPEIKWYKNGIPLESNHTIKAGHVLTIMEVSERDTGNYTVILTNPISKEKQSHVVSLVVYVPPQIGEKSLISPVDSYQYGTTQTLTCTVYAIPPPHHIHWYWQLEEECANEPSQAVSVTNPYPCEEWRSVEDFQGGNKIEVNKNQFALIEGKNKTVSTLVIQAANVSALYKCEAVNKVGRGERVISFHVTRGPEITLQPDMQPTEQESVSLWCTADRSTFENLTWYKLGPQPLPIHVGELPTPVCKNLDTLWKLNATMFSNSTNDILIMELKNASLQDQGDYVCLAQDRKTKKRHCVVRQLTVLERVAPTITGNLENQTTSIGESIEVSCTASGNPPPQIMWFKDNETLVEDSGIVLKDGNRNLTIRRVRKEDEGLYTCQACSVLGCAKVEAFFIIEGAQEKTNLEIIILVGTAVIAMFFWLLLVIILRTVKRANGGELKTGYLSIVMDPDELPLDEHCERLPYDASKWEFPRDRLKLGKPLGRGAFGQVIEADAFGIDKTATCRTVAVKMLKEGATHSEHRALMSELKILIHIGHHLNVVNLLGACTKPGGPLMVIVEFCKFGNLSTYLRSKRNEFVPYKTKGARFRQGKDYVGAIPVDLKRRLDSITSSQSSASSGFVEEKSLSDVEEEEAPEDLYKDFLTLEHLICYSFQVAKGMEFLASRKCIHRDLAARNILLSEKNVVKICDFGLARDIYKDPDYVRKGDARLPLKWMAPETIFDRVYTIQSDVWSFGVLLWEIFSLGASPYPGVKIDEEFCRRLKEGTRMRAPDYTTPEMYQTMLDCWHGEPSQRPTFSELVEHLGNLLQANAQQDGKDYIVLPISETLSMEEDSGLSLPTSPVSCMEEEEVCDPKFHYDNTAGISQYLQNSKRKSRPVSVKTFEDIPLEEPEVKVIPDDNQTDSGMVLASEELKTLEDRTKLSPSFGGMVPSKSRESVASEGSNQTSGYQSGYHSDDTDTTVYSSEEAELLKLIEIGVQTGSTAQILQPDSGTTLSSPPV

Take `CNC(=O)c1cc2c(Oc3ccc(NC(=O)C4(C(=O)Nc5ccc(F)cc5)CC4)cc3)ccnc2cc1OC` [XL092]: at AXL (Hs 746T model, single dose of 100 mg/kg), the “duration of inhibition of AXL phosphorylation” value is recorded as “approximately 24 hours”. Further, at AXL (Hs 746T xenograft, single oral doses 30 or 100 mg/kg, P < 0.01), the “tumor AXL phosphorylation relative to vehicle” value was “significant decrease”. Besides, the IC50 on VEGFR2 turned out to be 1.57 ± 1.52 nM; at TYRO3, 306 ± 1.37 nM; with SNU-5 cells, 98.9 nM. Further, the Tumor growth inhibition in the test on Hs 746T tumors (1 mg/kg/day) was 10.1%; in the test with Hs 746T tumors (3 mg/kg/day) it was 35.6%; with Hs 746T tumors (10 mg/kg/day), 70.2%; in the test on Hs 746T tumors (30 mg/kg/day) it was 94.9%.
